From PubChem
NPY-Y1 PAM-ag: potentiators or agonists of human neuropeptide Y receptor Y1; hit rate 0.37% among 220,000; activation, % at 3.6 µM; NPY-Y1 expressing cells, potentiator/agonist activation; AID 1304; P25929; in the data active = activation above about 33%, passing the limit was not always enough;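 also: cells stimulated with NPY at EC10 then isoproterenol at EC100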
Target sequence (P25929 whole entry, looked up): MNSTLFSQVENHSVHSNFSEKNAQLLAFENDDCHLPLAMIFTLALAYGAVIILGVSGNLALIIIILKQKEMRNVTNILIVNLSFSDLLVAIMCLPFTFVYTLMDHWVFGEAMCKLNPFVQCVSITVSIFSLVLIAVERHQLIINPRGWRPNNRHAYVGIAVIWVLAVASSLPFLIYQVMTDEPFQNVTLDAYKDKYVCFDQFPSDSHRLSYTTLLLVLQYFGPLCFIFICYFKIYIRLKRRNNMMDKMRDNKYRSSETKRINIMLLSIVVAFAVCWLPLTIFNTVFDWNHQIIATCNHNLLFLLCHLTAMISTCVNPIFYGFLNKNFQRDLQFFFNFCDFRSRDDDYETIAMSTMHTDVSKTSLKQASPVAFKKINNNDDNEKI
NPY-Y1 antag: blocks the human neuropeptide Y Y1 receptor; hit rate 1% among 200,000; HEK293-CNG Y1 cells, membrane potential fluorescence; NPY at EC95, then isoproterenol; inhibition, % at 3.6 µM;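 active = inhibition above the campaign mean inhibition of all tested compounds plus 3 SD, cut at about 20% in these data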
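Test system – HEK293 Y1/CNG channel cell line · Also added – NPY agonist 25 nM, then isoproterenol 1 µM plus Ro 20-1724 25 µM · Compound dosing – one concentration, 3.6 µM, in 0.4% DMSO · Schedule – compound incubation 1 h at room temperature, readout 45 min post-stimulation · Technique – fluorescence, membrane potential probe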
Cl transport mod: modulators of human KCC2 chloride dependent transport | KCC2 cells, thallium flux FluoZin-2 fluorescence | B-score of Tl+ flux slope (higher = more flux/activation; lower = inhibition) at 10 µM | hit rate 2.2% among 190,000;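 active = thallium flux slope and its plate-corrected score both differing from the plate sample mean at a set confidence after two filtering rounds, in either direction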;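 also: slope of fluorescence scaled to starting intensity during 10 to 20 s after thallium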
NPY Y2 blocker: blocks the human neuropeptide Y Y2 receptor | NPY-Y2 expressing cells, antagonist mode | hit rate 0.99% among 140,000 | P49146 | inhibition, % at 2.7 µM; in the data active = inhibition above about 17%
Target sequence (P49146 whole entry, looked up): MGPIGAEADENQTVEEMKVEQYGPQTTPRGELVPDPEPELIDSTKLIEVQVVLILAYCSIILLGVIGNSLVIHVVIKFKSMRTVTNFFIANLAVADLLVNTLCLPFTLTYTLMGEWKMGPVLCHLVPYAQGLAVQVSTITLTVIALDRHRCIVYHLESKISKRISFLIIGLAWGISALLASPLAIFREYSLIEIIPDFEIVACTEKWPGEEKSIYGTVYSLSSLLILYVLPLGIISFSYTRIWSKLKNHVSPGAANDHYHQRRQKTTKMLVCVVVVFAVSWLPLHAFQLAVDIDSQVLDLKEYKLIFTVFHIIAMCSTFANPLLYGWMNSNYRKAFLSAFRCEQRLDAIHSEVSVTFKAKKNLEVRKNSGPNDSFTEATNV
Furin inh: blocks human furin protease activity | purified furin, fluorogenic substrate cleavage | inhibition, % at 20 µM or 30 µM | AID 463115 | hit rate 0.061% among 220,000 | P09958; in the data active = inhibition above about 25%
NPY2 pot ag: potentiators or agonists of human neuropeptide Y receptor Y2. cells expressing NPY-Y2, potentiator/agonist read-out. P49146. activation, % at 3.6 µM. hit rate 0.45% among 220,000; in the data active = activation above about 27%;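 also: cells stimulated with NPY near EC25 plus isoproterenol at EC100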
KCC2 sec1: KCC2 (human) modulation, secondary assay; normalised thallium flux (F/F0 slope) at 10 µM; hit rate 15% among 3,700; shares compounds with Cl transport mod; HEK293-KCC2, thallium flux, FluoZin2 fluorescence; hits give high values;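 active = thallium flux slope above the same plate's solvent-only control mean plus 3 SD; inconclusive = the two replicate wells disagree; inactive = no significant difference from solvent-only control wells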
KCC2 bumet counter: bumetanide-insensitive thallium flux in KCC2 cells with ouabain, counter-screen; hit rate 49% among 3,700; shares compounds with Cl transport mod; normalized thallium flux at 10 µM; HEK293-KCC2 + bumetanide/ouabain, thallium flux FluoZin2; hits give high values; AID 1714;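 active = thallium entry rate above the same plate's blocked-transporter control wells by more than 3 SD; inconclusive = the two repeat wells disagree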;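 also: raw slope of fluorescence over initial fluorescence between 10 and 20 s after thallium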
KCC2 secondary2: confirmation of human KCC2 transport modulators. HEK293-KCC2, thallium flux FluoZin2 fluorescence; actives lie on both sides; F/F0 rise rate, 10–20 s post-thallium. AID 1715. shares compounds with Cl transport mod. hit rate 23% among 3,700. normalized thallium flux at 10 µM;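 active = thallium flux slope more than 3 SD above or below the plate's solvent-only control mean, mostly below; inconclusive = the two repeat wells disagreed; inactive = no significant shift from solvent-only controls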
HEK293 Tl flux: counter-screen for KCC2 modulators: effect in parental HEK293 cells; thallium flux rate (normalised fluorescence) at 10 µM; hit rate 46% among 3,700; thallium flux FluoZin2, ouabain; baseline-ratio fluorescence slope, 10–20 s after thallium; AID 1716; shares compounds with Cl transport mod;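 active = thallium flux rate significantly above the same plate's solvent-only control wells, beyond their mean plus 3 SD; inconclusive = the two replicate wells gave conflicting results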
KCC2 ouabain: modulates human KCC2 on retest with ouabain. shares compounds with Cl transport mod. AID 1717. raw Tl+ flux slope (below DMSO = inhibition, above = activation) at 10 µM. HEK293-KCC2, thallium flux FluoZin2 fluorescence; bidirectional: low = inhibitor, high = activator. hit rate 48% among 3,700;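 active = thallium flux slope beyond 3 SD from same-plate DMSO control mean in most replicates, usually higher, sometimes lower; inconclusive = repeat tests gave conflicting results; inactive = no significant difference from controls in most replicates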;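 also: slope of initial-normalized fluorescence between seconds 10 and 20 after thallium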
HEK293 Tl flux2: counter-screen for KCC2 modulators: effect in parental HEK293 cells; shares compounds with Cl transport mod; thallium flux FluoZin-2 fluorescence slope; thallium flux slope at 10 µM; hit rate 33% among 3,700;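 active = thallium flux slope above the same plate's solvent-control mean plus 3 SD in both duplicate wells; inconclusive = duplicate wells that disagreed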;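 also: run without ouabain in cells lacking the KCC2 cotransporter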
Each line names hits and unclear results; the compound was inactive in the other large screens (follow-up assays come after a bar, where shown). Sampled rows, rich in hits. Any-hit rate of the full collection: about 3.7%.

CC1CCc2cc(F)ccc2N1C(=O)C1(C)CC1(Cl)Cl (stereo unspecified)	none
CCC(=O)Nc1c2c(nn1-c1ccc(OC)cc1)CS(=O)C2 (stereo unspecified)	none
COc1ccc(C2CC(c3ccccc3)n3nc(NC(=O)c4cccs4)nc3N2)cc1 (stereo unspecified)	Cl transport mod -3.3 | KCC2 sec1 inactive | KCC2 bumet counter inactive | KCC2 secondary2 inactive | HEK293 Tl flux inactive | KCC2 ouabain inactive | HEK293 Tl flux2 inactive
CCN(CCCNC(=O)COc1cc(=O)n(CC)c2ccccc12)c1ccccc1	Cl transport mod 4.6 | KCC2 sec1 inactive | KCC2 bumet counter inactive | KCC2 secondary2 inconclusive | HEK293 Tl flux 0.0063 | KCC2 ouabain inactive | HEK293 Tl flux2 inactive
CCOC(=O)c1csc(N)c1-c1ccc([N+](=O)[O-])cc1	none (no result: NPY-Y1 antag, NPY Y2 blocker)
CS(=O)(=O)N(CCc1ccccc1)CC(=O)N1CCN(Cc2ccccc2)CC1	Cl transport mod -3.2 | KCC2 sec1 inactive | KCC2 bumet counter inactive | KCC2 secondary2 inactive | HEK293 Tl flux inactive | KCC2 ouabain inconclusive | HEK293 Tl flux2 inactive
O=C(O)/C=C/C(=O)Nc1ccccc1SC(F)(F)F	none
N#Cc1c(/N=C/c2cc3ccccc3s2)sc2c1CCC2	none
CCn1c(/C=C/N(C(C)=O)c2ccccc2)[n+](CCCS(=O)(=O)[O-])c2cc(Cl)c(Cl)cc21	none (no result: Cl transport mod, NPY Y2 blocker)
CN1C(=O)/C(=C/c2ccccc2OCc2ccc(C(=O)O)cc2)NC1=S	none (no result: NPY Y2 blocker)
Cc1ccc(OC/C(O)=C(\C#N)c2nc3ccccc3s2)cc1	Cl transport mod -4.32 | KCC2 sec1 inactive | KCC2 bumet counter 0.00675 | KCC2 secondary2 0.0222 | HEK293 Tl flux inconclusive | KCC2 ouabain 0.0119 | HEK293 Tl flux2 inactive
Cc1ccc(/C=C2/NC(=O)N(Cc3ccccc3F)C2=O)s1	none (no result: NPY Y2 blocker)
Cc1oc(C(C)(C)C)cc1C(N)=O	none (no result: NPY-Y1 antag, NPY Y2 blocker)
Cc1ccccc1C(=O)Nc1nncs1	none
O=C(c1ccc(COc2ccccc2Br)o1)N1CCN(c2ccccn2)CC1	Cl transport mod -6.5 | KCC2 sec1 inconclusive | KCC2 bumet counter inconclusive | KCC2 secondary2 inactive | HEK293 Tl flux 0.0058 | KCC2 ouabain 0.013 | HEK293 Tl flux2 inactive
Cc1ccc(Cl)cc1N1CCN(C(=O)Cc2csc(Nc3nc(=S)[nH]c4ccccc34)n2)CC1	Cl transport mod 19 (no result: NPY Y2 blocker) | KCC2 sec1 0.013 | KCC2 bumet counter 0.053 | KCC2 secondary2 inconclusive | HEK293 Tl flux 0.032 | KCC2 ouabain 0.054 | HEK293 Tl flux2 0.014
CC(C)CC(OC(=O)c1nsc(Cl)c1Cl)C(=O)NCc1cccs1 (stereo unspecified)	Cl transport mod -3.69 | KCC2 sec1 inactive | KCC2 bumet counter inactive | KCC2 secondary2 inactive | HEK293 Tl flux inactive | KCC2 ouabain inactive | HEK293 Tl flux2 inactive
CC1(CO)COC(c2ccccc2)=N1 (stereo unspecified)	none (no result: NPY-Y1 antag, NPY Y2 blocker)
Cc1ccc(C)c(NC(=S)N/N=C2/CCCCc3ccccc32)c1	Cl transport mod 9.6 | KCC2 sec1 inactive | KCC2 bumet counter 0.036 | KCC2 secondary2 0.047 | HEK293 Tl flux 0.037 | KCC2 ouabain 0.038 | HEK293 Tl flux2 0.038
CCC(C)(C(=O)NC1CCCCC1)N(CC1CCCO1)C(=O)CNC(=O)c1ccccc1 (stereo unspecified)	none
CN(C)S(=O)(=O)c1cccc(NC(=O)c2cc3c(cc2Cl)N2CCCCCC2=NS3(=O)=O)c1	Cl transport mod -4.51 (no result: NPY Y2 blocker) | KCC2 sec1 inactive | KCC2 bumet counter inactive | KCC2 secondary2 0.0226 | HEK293 Tl flux inactive | KCC2 ouabain 0.0137 | HEK293 Tl flux2 inactive
C=C(C)Cn1c(N2CCC(Cc3ccccc3)CC2)nc2c1c(=O)[nH]c(=O)n2C	Cl transport mod -3.58 | KCC2 sec1 inactive | KCC2 bumet counter 0.00585 | KCC2 secondary2 0.0237 | HEK293 Tl flux inactive | KCC2 ouabain 0.0164 | HEK293 Tl flux2 inactive
O=C(CN1C(=O)NC2(CCCCCC2)C1=O)N1CCC(Cc2ccccc2)CC1	Cl transport mod -4.9 | KCC2 sec1 inactive | KCC2 bumet counter 0.025 | KCC2 secondary2 inconclusive | HEK293 Tl flux 0.012 | KCC2 ouabain 0.017 | HEK293 Tl flux2 inactive
NC(=O)c1sc(-c2ccsc2)cc1NS(=O)(=O)c1ccc(C(F)(F)F)cc1	Cl transport mod -5.4 (no result: NPY-Y1 antag, NPY Y2 blocker) | KCC2 sec1 inactive | KCC2 bumet counter inactive | KCC2 secondary2 inactive | HEK293 Tl flux inactive | KCC2 ouabain 0.012 | HEK293 Tl flux2 inactive
O=C(O)c1ccc(C=C(c2nc3ccccc3s2)c2nc3ccccc3s2)cc1	Cl transport mod -5.2 (no result: NPY Y2 blocker) | KCC2 sec1 inactive | KCC2 bumet counter inactive | KCC2 secondary2 inactive | HEK293 Tl flux inactive | KCC2 ouabain inactive | HEK293 Tl flux2 inactive
Cc1cccc(OCC(O)Cn2c(=N)n(Cc3ccccc3)c3ccccc32)c1 (stereo unspecified)	none (no result: NPY-Y1 antag, NPY Y2 blocker)
COc1ccc(NC(=O)CCCc2c[nH]c3ccccc23)cc1OC	none
CCSc1nnc(NC(=O)CCc2ccc(OC)cc2)s1	none
CCCCSc1nnc(-c2ccc(OC)cc2)n1C	Cl transport mod -5.03 | KCC2 sec1 inactive | KCC2 bumet counter inactive | KCC2 secondary2 inactive | HEK293 Tl flux inactive | KCC2 ouabain inactive | HEK293 Tl flux2 inactive
CCC(C)NC(=O)CSc1nc(-c2cccs2)cc(C(F)(F)F)n1 (stereo unspecified)	Cl transport mod 2.86 | KCC2 sec1 inactive | KCC2 bumet counter inactive | KCC2 secondary2 inactive | HEK293 Tl flux inactive | KCC2 ouabain inactive | HEK293 Tl flux2 inactive
CC(C)(C)c1cc(-c2n[nH]c(=S)n2-c2ccccc2F)n[nH]1	Cl transport mod 38.7 (no result: NPY-Y1 antag, NPY Y2 blocker) | KCC2 sec1 inactive | KCC2 bumet counter 0.0469 | KCC2 secondary2 0.045 | HEK293 Tl flux 0.0331 | KCC2 ouabain 0.0425 | HEK293 Tl flux2 0.0305
